Measured values published in ChEMBL document CHEMBL4699388, “Antiproliferative activities of tricyclic amides derived from beta-caryophyllene via the Ritter reaction against MDA-MB-231 breast cancer cells” (RSC Med Chem, 2020).
The source made the active and inactive calls. The rule behind the calls is not given here.

Columns and labels:
[1] = system: MDA-MB-231; assay: Antiproliferative activity against human MDA-MB-231 cells assessed as reduction in cell viability at 25 to 50 uM measured after 48 hrs by MTS assay; format: functional, cell-based; settings: dose microM 25-50, time 48.0 hrs
In short: (§1)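 MDA-MB-231 cells exposed to compounds at 25 and 50 μM for 48 h. Viability is compared with a DMSO-treated control. Mean ± SEM from three separate experiments; significance vs control.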

[2] = system: MDA-MB-231; assay: Antiproliferative activity against human MDA-MB-231 cells assessed as reduction in cell viability measured after 48 hrs by MTS assay; format: functional, cell-based; settings: MDA-MB-231, 48 h
In short: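 Concentration–response in MDA-MB-231 cells across a wide concentration range. The dose–response data are used to calculate IC50 for proliferation (MTS).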

[3] = system: Vero; assay: Cytotoxicity against African green monkey Vero cells assessed as reduction in cell viability measured after 72 hrs by resazurin assay; format: cell-based; settings: chlorocebus sabaeus
[4] = system: MDA-MB-231; assay: Antiproliferative activity against human MDA-MB-231 cells assessed as reduction in cell viability at 5 uM measured after 48 hrs by MTS assay; format: functional, cell-based
[5] = Selectivity ratio of cytotoxicity against African green monkey Vero cells assessed as reduction in cell viability measured after 72 hrs by resazurin assay to antiproliferative activity against human MDA-MB-231 cells assessed as reduction in cell viability measured after 48 hrs by MTS assay; format: toxicity, cell-based; settings: Vero cells versus MDA-MB-231 cells
[6] = system: MDA-MB-231; assay: Cell cycle arrest in human MDA-MB-231 cells assessed as accumulation at G2/M phase at 9 uM measured after 24 hrs by RNaseA/propidium iodide staining based flow cytometry analysis relative to control; format: functional
In short: (§2)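 MDA-MB-231 cells treated 24 h with 10 μM or 9 μM test agent or DMSO control. Cell cycle distribution is read by flow cytometry and expressed as percentage change from control. Mean ± SEM, three separate experiments; p vs DMSO control.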

[7] = system: MDA-MB-231; assay: Cell cycle arrest in human MDA-MB-231 cells assessed as decrease in cell population at G0/G1 phase at 9 uM measured after 24 hrs by RNaseA/propidium iodide staining based flow cytometry analysis; format: functional; in short: as §2
[8] = system: MDA-MB-231; assay: Induction of apoptosis in human MDA-MB-231 cells assessed as healthy cells at 20 uM measured after 48 hrs by annexicV-FITC/propidium iodide staining based flow cytometry analysis (reference value: 87.4 %); format: functional
[9] = system: MDA-MB-231; assay: Induction of apoptosis in human MDA-MB-231 cells assessed as early apoptotic cells at 20 uM measured after 48 hrs by annexicV-FITC/propidium iodide staining based flow cytometry analysis (reference value: 5.8 %); format: functional
[10] = system: MDA-MB-231; assay: Induction of apoptosis in human MDA-MB-231 cells assessed as late apoptotic cells at 20 uM measured after 48 hrs by annexicV-FITC/propidium iodide staining based flow cytometry analysis (reference value: 4.4 %); format: functional
[11] = system: MDA-MB-231; assay: Induction of apoptosis in human MDA-MB-231 cells assessed as necrotic cells at 20 uM measured after 48 hrs by annexicV-FITC/propidium iodide staining based flow cytometry analysis (reference value: 2.4 %); format: functional
[12] = system: MDA-MB-231; assay: Induction of apoptotic cell death in human MDA-MB-231 cells at 20 uM measured after 48 hrs by annexicV-FITC/propidium iodide staining based flow cytometry analysis; format: functional
[13] = system: Vero; assay: Cytotoxicity against African green monkey Vero cells assessed as reduction in cell viability measured at 129 uM after 72 hrs by resazurin assay relative to control; format: cell-based; settings: chlorocebus sabaeus
[14] = system: Vero; assay: Cytotoxicity against African green monkey Vero cells assessed as reduction in cell viability measured at 168 uM after 72 hrs by resazurin assay relative to control; format: cell-based; settings: chlorocebus sabaeus
[15] = system: MDA-MB-231; assay: Cell cycle arrest in human MDA-MB-231 cells at 10 uM measured after 24 hrs by RNaseA/propidium iodide staining based flow cytometry analysis; format: functional; in short: as §2
[16] = system: MDA-MB-231; assay: Antiproliferative activity against human MDA-MB-231 cells assessed as reduction in cell viability at 50 uM measured after 48 hrs by MTS assay; format: functional, cell-based; in short: as §1
[17] = Aqueous solubility of the compound; format: physicochemical; settings: buffer

CC1(C)C[C@H](NC(=O)CCl)[C@]23CC[C@@H](NC(=O)CCl)[C@@](C)(CC[C@@H]12)C3
Activity [1]: Active
IC50 [2]: 8.2 µM
Activity [3]: 129 µM
inhibition [4]: Active
selectivity ratio [5]: 25
Activity [6]: 91%
Activity [7]: Active
Activity [8]: 7.6%
Activity [9]: 13.5%
Activity [10]: 74.3%
Activity [11]: 4.6%
Activity [12]: Active
Activity [13]: 88%

CCCCN[C@]12CCC[C@](C)(CC[C@@H]3[C@@H]1CC3(C)C)C2
Activity [1]: Active
IC50 [2]: 37.3 µM

CCCN[C@]12CCC[C@](C)(CC[C@@H]3[C@@H]1CC3(C)C)C2
Activity [1]: Active
IC50 [2]: 45.9 µM

CC1(C)C[C@H](NC(=O)CCl)[C@]23CCC[C@@](C)(CC[C@@H]12)C3
Activity [1]: Active
IC50 [2]: 9.7 µM
Activity [3]: 168 µM
Activity [14]: 89%
inhibition [4]: Active
selectivity ratio [5]: 33
Activity [15]: inactive
Activity [8]: 57.8%
Activity [9]: 9.9%
Activity [10]: 13.9%
Activity [11]: 18.4%

CCCCCN[C@]12CCC[C@](C)(CC[C@@H]3[C@@H]1CC3(C)C)C2
Activity [16]: Active
solubility [17]: Insoluble

CC1(C)C[C@H](NCc2ccccc2)[C@]23CCC[C@@](C)(CC[C@@H]12)C3
Activity [1]: Active
IC50 [2]: 23.6 µM

CC1(C)C[C@H]2[C@H]1CC[C@@]1(C)CCC[C@]2(N)C1
Activity [1]: Active
IC50 [2]: 34.9 µM

CC1(C)C[C@H]2[C@H]1CC[C@@]1(C)CCC[C@]2(NC(=O)CCl)C1
Activity [1]: Active
IC50 [2]: 21.4 µM

CCCCC(=O)N[C@]12CCC[C@](C)(CC[C@@H]3[C@@H]1CC3(C)C)C2
Activity [1]: Active
IC50 [2]: 55.3 µM
